The values below come from ChEMBL document CHEMBL1250500, “E-2-[3-(3,4-dichlorophenyl)-1-oxo-2-propenyl]-3-methylquinoxaline-1,4-dioxide: a lead antitubercular agent which alters mitochondrial respiration in rat liver” (Eur J Med Chem, 2010).

As usually defined, the pIC50 is the negative decadic logarithm of the IC50, by convention in mol/L. A lower pIC50 goes with a large IC50. Usually IC90 stands for the point of the concentration-response curve where the effect stands at 90%. Low values mean greater potency, high ones weaker potency.

The subject of assay [1] is Mycobacterium tuberculosis. Briefly: Antitubercular activity against Mycobacterium tuberculosis H37Rv ATCC 27294 by microplate alamar blue assay. Format: functional, organism-based. The method, boiled down:
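Broth microdilution in BACTEC 12B medium, with Alamar Blue read-out.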
A general note: Resazurin is reduced to fluorescent resorufin, in cell work by metabolically active cells.

The species entered for assay [2] is Rattus norvegicus. Briefly: Induction of rat liver mitochondria respiration assessed as consumption of oxygen at 1 to 10 uM by polarography. Format: functional. A digest of the protocol: (§1)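 Liver mitochondria isolated from a rat anesthetized with isoflurane and decapitated. Oxygen consumption measured polarographically. Compounds tested at 1, 5 and 10 μM, added in 4 μL DMSO. A DMSO-only (4 μL) solvent control was run alongside.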

For assay [3], the species on record is Rattus norvegicus. Briefly: Induction of rat liver mitochondria respiration assessed as consumption of oxygen by polarography. The class given is functional. A digest of the protocol:
as §1

pIC50: −log10 of the molar value. Calls of active or inactive are those of the source. The rule behind the calls is not given here. Some results are limits rather than exact numbers.

In assay [1], `COc1cc(/C=C/C(=O)c2c(C)[n+]([O-])c3ccccc3[n+]2[O-])cc(OC)c1OC` gave a pIC50 of 5.16 and an IC90 of 11.9 µM.

In assay [1], `Cc1c(C(=O)/C=C/c2cccc([N+](=O)[O-])c2)[n+]([O-])c2ccccc2[n+]1[O-]` had a pIC50 of 5.66 and an IC90 of 2.39 µM.

For the compound `COc1ccc(/C=C/C(=O)c2c(C)[n+]([O-])c3ccccc3[n+]2[O-])cc1OC`, in assay [1], the pIC50 was 5.04 and the IC90 was 17.2 µM.

In assay [1], `Cc1ccc(/C=C/C(=O)c2c(C)[n+]([O-])c3ccccc3[n+]2[O-])cc1` showed a pIC50 of 5.25 and an IC90 of 9.44 µM.

Take `Cc1c(C(=O)/C=C/c2ccc3c(c2)OCO3)[n+]([O-])c2ccccc2[n+]1[O-]`: in assay [1], the pIC50 was 4.71 and the 90% effect level (IC90) was put at 35.8 µM.

As to `CC(=O)c1c(C)[n+]([O-])c2ccccc2[n+]1[O-]` [MEQUINDOX], in assay [1], the pIC50 is 5.17 and the 90% effect level (IC90) was put at 7.89 µM. In addition, in assay [2], the result was inactive.

In assay [1], `Cc1c(C(=O)/C=C/c2ccc(Br)cc2)[n+]([O-])c2ccccc2[n+]1[O-]` had a pIC50 of 5.43 and an IC90 of more than 250 µM.

In assay [1], `Cc1c(C(=O)/C=C/c2ccccc2)[n+]([O-])c2ccccc2[n+]1[O-]` gave a pIC50 of 5.41 and an IC90 of 6.12 µM.

For `Cc1c(C(=O)/C=C/c2ccc([N+](=O)[O-])cc2)[n+]([O-])c2ccccc2[n+]1[O-]`, in assay [1], the pIC50 is less than 3.60 and the IC90 is more than 250 µM.

Consider `Cc1c(C(=O)/C=C/c2ccc(F)cc2)[n+]([O-])c2ccccc2[n+]1[O-]`, for which, in assay [1], the pIC50 was 5.23 and the IC90 was 10.7 µM.

In assay [1], `Cc1c(C(=O)/C=C/c2ccc(Cl)c(Cl)c2)[n+]([O-])c2ccccc2[n+]1[O-]` gave a pIC50 of 5.99 and an IC90 of 1.53 µM. For the same compound, the Activity entry in assay [3] is “Dose-dependent effect”.

In assay [1], `COc1ccc(/C=C/C(=O)c2c(C)[n+]([O-])c3ccccc3[n+]2[O-])cc1` gave a pIC50 of 4.64 and an IC90 of 40.2 µM.

As to `Cc1c(C(=O)/C=C/c2ccc(Cl)cc2)[n+]([O-])c2ccccc2[n+]1[O-]`, in assay [1], the pIC50 is 5.58 and the IC90 came out at 4.12 µM.
